Assay results reported in ChEMBL document CHEMBL3853295, “Design and synthesis of novel pyrazolo[1,5-a]pyrimidine derivatives bearing nitrogen mustard moiety and evaluation of their antitumor activity in vitro and in vivo” (Eur J Med Chem, 2016).
pIC50: −log10 of the molar value. Calls of active or inactive are those of the source. The calls are words filed in the database; no cut-off is given here.

Columns and labels:
[1] = Antitumor activity against human HepG2 cells xenografted in nude mouse assessed as tumor growth inhibition at 10 mg/kg, ip administered every day for 15 times measured from day 12 to 26; format: functional; set-up: scale not given: the % may be the effect or the level left
Outline: (§1)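 Female nude mice given 5 × 10^6 HepG-2 cells subcutaneously in the left flank. Randomized, n = 5 per group. Daily i.p. injection for 15 times, with saline as vehicle control. Tumor length and width recorded every other day; volume taken as 1/2·length·width² once tumors reached 130–160 mm3. Result is tumor growth inhibition versus the saline group.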

[2] = Antitumor activity against human HepG2 cells xenografted in nude mouse assessed as tumor growth inhibition at 20 mg/kg, ip administered every day for 15 times measured from day 12 to 26; format: functional; set-up: scale not given: the % may be the effect or the level left; outline: as §1
Mus musculus [3] = assay: Toxicity in nude mouse xenografted with human HepG2 cells assessed as body weight change at 10 mg/kg, ip administered every day for 15 times measured from day 12 to 26; format: organism-based; conditions: in vivo
Outline: (§2)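 Same subcutaneous HepG-2 xenograft in female nude mice (5 × 10^6 cells, left flank). n = 5 per group, daily i.p. dosing for 15 times, saline control. Body weight of each mouse recorded every other day during therapy and followed after treatment stopped. Treated versus untreated compared by p value over days 12–26.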

Mus musculus [4] = assay: Toxicity in nude mouse xenografted with human HepG2 cells assessed as body weight change at 20 mg/kg, ip administered every day for 15 times measured from day 12 to 26; format: organism-based; conditions: in vivo; outline: as §2
[5] = Cytotoxicity against human SH-SY5Y cells after 72 hrs by MTT assay; format: functional, cell-based
Outline: (§3)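 Cells cultured in DMEM or RPMI 1640 with 10% FBS. Seeded at about 2 × 10^3 per well and grown 24 h at 37 °C, 5% CO2. Compounds added at final 0.1–1000 uM for 72 h, 5 wells per concentration. MTT added for 4 h at 37 °C, then lysis overnight. Absorbance read at 570 nm against a 650 nm reference; IC50 calculated.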

[6] = Cytotoxicity against human HepG2 cells after 72 hrs by MTT assay; format: functional, cell-based; conditions: HepG2, 72 h; outline: as §3
[7] = Cytotoxicity against human A549 cells after 72 hrs by MTT assay; format: functional, cell-based; conditions: A549, 72 h; outline: as §3
[8] = Cytotoxicity against human MCF7 cells after 72 hrs by MTT assay; format: functional, cell-based; conditions: MCF7, 72 h; outline: as §3
[9] = Cytotoxicity against human DU145 cells after 72 hrs by MTT assay; format: functional, cell-based; conditions: DU-145, 72 h; outline: as §3
[10] = Cytotoxicity against human GES-1 cells assessed as reduction in cell viability after 72 hrs by MTT assay; format: toxicity, cell-based, GES1; outline: as §3
[11] = Cell cycle arrest in human HepG2 cells assessed as accumulation at G1 phase at 1 to 3 uM after 24 hrs by propidium iodide staining-based flow cytometric analysis; format: functional
Outline: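 HepG2 cells exposed 24 h, then trypsinized, washed in ice-cold PBS and fixed in ice-cold 70% ethanol for at least 24 h. Resuspended in 0.4 mL PBS with RNase A (1 mg/ml stock) and PI (500 ug/ml stock) for 30 min at 4 °C in the dark. Cycle distribution (G1, S, G2/M percentages) read by flow cytometry.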

HepG2 [12] = assay: Induction of apoptosis in human HepG2 cells assessed as viable cells at 2 uM after 24 hrs by Annexin V-FITC/propidium iodide staining based flow cytometric analysis analysis (reference value: 90.7 %); format: functional; conditions: HepG2, 24 h, read-out: Activity
HepG2 [13] = assay: Induction of apoptosis in human HepG2 cells assessed as early apoptotic cells at 2 uM after 24 hrs by Annexin V-FITC/propidium iodide staining based flow cytometric analysis analysis (reference value: 1.60 %); format: functional
HepG2 [14] = assay: Induction of apoptosis in human HepG2 cells assessed as late apoptotic cells at 2 uM after 24 hrs by Annexin V-FITC/propidium iodide staining based flow cytometric analysis analysis (reference value: 5.93 %); format: functional
HepG2 [15] = assay: Induction of apoptosis in human HepG2 cells assessed as necrotic cells at 2 uM after 24 hrs by Annexin V-FITC/propidium iodide staining based flow cytometric analysis analysis (reference value: 1.74 %); format: functional
HepG2 [16] = assay: Induction of apoptosis in human HepG2 cells assessed as viable cells at 4 uM after 24 hrs by Annexin V-FITC/propidium iodide staining based flow cytometric analysis analysis (reference value: 90.7 %); format: functional; conditions: HepG2, 24 h, read-out: Activity
HepG2 [17] = assay: Induction of apoptosis in human HepG2 cells assessed as early apoptotic cells at 4 uM after 24 hrs by Annexin V-FITC/propidium iodide staining based flow cytometric analysis analysis (reference value: 1.60 %); format: functional
HepG2 [18] = assay: Induction of apoptosis in human HepG2 cells assessed as late apoptotic cells at 4 uM after 24 hrs by Annexin V-FITC/propidium iodide staining based flow cytometric analysis analysis (reference value: 5.93 %); format: functional
HepG2 [19] = assay: Induction of apoptosis in human HepG2 cells assessed as necrotic cells at 4 uM after 24 hrs by Annexin V-FITC/propidium iodide staining based flow cytometric analysis analysis (reference value: 1.74 %); format: functional
HepG2 [20] = assay: Induction of apoptosis in human HepG2 cells assessed as viable cells at 6 uM after 24 hrs by Annexin V-FITC/propidium iodide staining based flow cytometric analysis analysis (reference value: 90.7 %); format: functional; conditions: HepG2, 24 h, read-out: Activity
HepG2 [21] = assay: Induction of apoptosis in human HepG2 cells assessed as early apoptotic cells at 6 uM after 24 hrs by Annexin V-FITC/propidium iodide staining based flow cytometric analysis analysis (reference value: 1.60 %); format: functional
HepG2 [22] = assay: Induction of apoptosis in human HepG2 cells assessed as late apoptotic cells at 6 uM after 24 hrs by Annexin V-FITC/propidium iodide staining based flow cytometric analysis analysis (reference value: 5.93 %); format: functional
HepG2 [23] = assay: Induction of apoptosis in human HepG2 cells assessed as necrotic cells at 6 uM after 24 hrs by Annexin V-FITC/propidium iodide staining based flow cytometric analysis analysis (reference value: 1.74 %); format: functional
Mus musculus [24] = assay: Toxicity in nude mouse xenografted with human HepG2 cells assessed as body weight change at 10 and 20 mg/kg, ip administered every day for 15 days and measured treatment cessation; format: organism-based; conditions: in vivo, 360 h; outline: as §2

## O=P1(N(CCCl)CCCl)NCCCO1 (stereo not drawn) [CYCLOPHOSPHAMIDE ANHYDROUS]
[1]
  Activity: 42.11%
[2]
  Activity: 51.48%
Mus musculus [3]
  Activity: 7.04%
Mus musculus [4]
  Activity: 10.63%

## N#Cc1cnn2c(Nc3ccc(N(CCCl)CCCl)cc3)cc(CN3CCC(N4CCCCC4)CC3)nc12
[5]
  pIC50: 5.22
[6]
  pIC50: 6.68
[7]
  pIC50: 5.21
[8]
  pIC50: 5.08
[9]
  pIC50: 5.17
[10]
  IC50 at 72 h: 9.54 µM
[11]
  Activity: Active
HepG2 [12]
  viability at 2 µM: 81.8%
HepG2 [13]
  Activity: 2.87%
HepG2 [14]
  Activity: 11.9%
HepG2 [15]
  Activity: 3.39%
HepG2 [16]
  viability at 4 µM: 73.2%
HepG2 [17]
  Activity: 3.78%
HepG2 [18]
  Activity: 18%
HepG2 [19]
  Activity: 5.08%
HepG2 [20]
  viability at 6 µM: 57.3%
HepG2 [21]
  Activity: 5.56%
HepG2 [22]
  Activity: 29.5%
HepG2 [23]
  Activity: 7.69%
[1]
  Activity: 43.88%
[2]
  Activity: 58.26%
Mus musculus [3]
  Activity: 7.15%
Mus musculus [4]
  Activity: 9.21%
Mus musculus [24]
  Activity: Non-Toxic
